Results as given in PubChem BioAssay AID602408 (Southern Research Specialized Biocontainment Screening …, 2012).
Values joined by “and” are separate entries in the source; they are usually repeats but may differ in a detail not shown here. Equal values may be shown once. Active and inactive are the calls of the source.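 Rule for the calls: active = inhibition of phage lysis above 30%; inactive = the rest.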

Assays:
[1] = tested on: E. coli UTI89 K1 capsule, phage lysis, A600; assay: blocking phage-mediated lysis of K1 E. coli – UTI89 strain, A600 absorbance, round 2, bacterial capsule biogenesis project, confirmation (AID 602408)
In short: (§1)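 Material: E. coli K1 UTI89 cells / Medium: LB / Probe or stimulus: K1F phage / Times: 1.5 h pre-incubation, 2 h phage at 37 °C / Signal: OD600 absorbance / Replication: duplicates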

[2] = as above; details: E. coli UTI89 K1 capsule, phage lysis, A600; at 100 µM (top of the series)
In short: as §1

## O=C(Nc1cc(-c2ccccc2)sc1C(=O)O)c1ccc(Br)o1
[1]
  IC50: 42.2 µM

## O=C(NCCc1ccncc1)c1ccc2ncsc2c1
[2]
  inhibition of phage lysis: 8.25% (inactive)

## O=C(O)c1sc(-c2ccc(OC(F)(F)F)cc2)cc1NC(=O)c1c(F)cccc1F
[1]
  IC50: 9.77 µM

## CCOc1ccc(-c2cc(NC(=O)c3ccc(Br)o3)c(C(=O)O)s2)cc1
[1]
  IC50: 4.85 µM

## CC1(C(=O)O)CCC(C(=O)Nc2ccc3ccccc3c2)C1(C)C (configuration not stated)
[1]
  IC50: 43.9 µM

## O=C(Nc1cc(-c2ccc(OCCC(F)(F)F)cc2)sc1C(=O)O)c1ccc(Br)o1
[1]
  IC50: 0.84 µM

## CC(C)c1ccc(-c2cc(NC(=O)c3cc4ccccc4o3)c(C(=O)O)s2)cc1
[1]
  IC50: 23.6 µM

## O=C(Nc1cc(-c2ccccc2)sc1C(=O)O)c1cccc(Cl)c1
[1]
  IC50: 85.5 µM

## CCCc1ccc(-c2cc(NC(=O)c3ccc(Br)o3)c(C(=O)O)s2)cc1
[1]
  IC50: 1.43 µM

## CCOc1ccc2nc(NC(=O)c3ccc(Br)s3)sc2c1
[1]
  IC50: 5.06 µM

## CCCCOc1ccc(-c2cc(NC(=O)c3c(F)cc(F)cc3F)c(C(=O)O)s2)cc1
[1]
  IC50: 6.39 µM

## O=C(Nc1ncccc1O)c1ccc2ncsc2c1
[2]
  inhibition of phage lysis: 0.85% (inactive)

## CCOc1ccc(-c2cc(NC(=O)c3c(F)cccc3C(F)(F)F)c(C(=O)O)s2)cc1
[1]
  IC50: 52.6 µM

## COc1cc2sc(NC(=O)c3ccc(Br)s3)nc2cc1F
[2]
  inhibition of phage lysis: -6.05% (inactive)

## CC(C)c1ccc(-c2cc(NC(=O)c3c(F)cccc3F)c(C(=O)O)s2)cc1
[1]
  IC50: 5.88 µM

## CC(C)(C)c1ccc(-c2cc(NC(=O)c3c(F)cccc3F)c(C(=O)O)s2)cc1
[1]
  IC50: 6.99 µM

## CCOc1ccc(-c2cc(NC(=O)c3ccc(OC)c(OC)c3)c(C(=O)O)s2)cc1
[1]
  IC50: 59.9 µM

## COc1ccc2nc(NC(=O)c3ccc(Br)s3)sc2c1
[1]
  IC50: 2.33 µM

## CCCc1ccc(-c2cc(NC(=O)c3c(F)cc(F)cc3F)c(C(=O)O)s2)cc1
[1]
  IC50: 15.9 µM

## CC(C)(C)c1ccc(-c2cc(NC(=O)c3cccc(F)c3)c(C(=O)O)s2)cc1
[1]
  IC50: 9.72 µM

## O=C(Nc1ccnc(F)c1)c1ccc2ncsc2c1
[1]
  IC50: 4.62 µM

## CCOc1ccc(-c2cc(NC(=O)c3c(F)cccc3F)c(C(=O)O)s2)cc1
[1]
  IC50: 2.8 µM and 3.73 µM

## O=C(Nc1ccnc(Br)c1)c1ccc2ncsc2c1
[1]
  IC50: 4.26 µM

## CCOc1ccc(-c2cc(NC(=O)c3c(F)cc(F)cc3F)c(C(=O)O)s2)cc1
[1]
  IC50: 20 µM

## O=C(Nc1cc(-c2ccc(C(F)(F)F)cc2)sc1C(=O)O)c1ccc(Br)o1
[1]
  IC50: 9.74 µM

## CCCCOc1ccc(-c2cc(NC(=O)c3cc(Br)c(Br)o3)c(C(=O)O)s2)cc1
[1]
  IC50: 23.3 µM

## O=C(NCc1cc([N+](=O)[O-])ccc1O)c1cccnc1Sc1ccccc1Cl
[1]
  IC50: 14.8 µM

## O=C(Nc1cc(-c2ccc(OCCCC(F)(F)F)cc2)sc1C(=O)O)c1ccc(Br)o1
[1]
  IC50: 1.78 µM

## Cc1ccc(-c2cc(NC(=O)c3ccc(Br)o3)c(C(=O)O)s2)cc1
[1]
  IC50: 11.3 µM

## Cc1ccc(-c2cc(NC(=O)c3cccc(F)c3)c(C(=O)O)s2)cc1
[1]
  IC50: 44.5 µM

## CCCCOc1ccc(-c2cc(NC(=O)c3c(F)cccc3F)c(C(=O)O)s2)cc1
[1]
  IC50: < 0.78 µM

## COc1ccc(-c2cc(NC(=O)c3ccc(Br)o3)c(C(=O)O)s2)cc1
[1]
  IC50: 8.75 µM

## O=C(O)c1sc(-c2ccc(OCC(F)(F)F)cc2)cc1NC(=O)c1c(F)cccc1F
[1]
  IC50: 2.86 µM

## CCOc1ccc(-c2cc(NC(=O)c3cccc(Cl)c3)c(C(=O)O)s2)cc1
[1]
  IC50: 64.9 µM

## O=C(O)c1sc(-c2ccc(OCCCC(F)(F)F)cc2)cc1NC(=O)c1c(F)cc(F)cc1F
[1]
  IC50: 5.53 µM

## COc1ccc2nc(NC(=O)c3ccco3)sc2c1
[2]
  inhibition of phage lysis: 0.81% (inactive)

## O=C(NCc1ccncc1)c1ccc2ncsc2c1
[2]
  inhibition of phage lysis: -2.06% (inactive)

## O=C(NC1CCNCC1)c1ccc2ncsc2c1
[2]
  inhibition of phage lysis: -6.19% (inactive)

## O=C(Nc1ccncc1F)c1ccc2ncsc2c1
[1]
  IC50: 18.6 µM

## O=C(Nc1ccncc1)c1ccc2ncsc2c1
[2]
  inhibition of phage lysis: 17.9% (inactive)
[1]
  IC50: 1.05 µM

## CC1=NN2C(=N)/C(=C\c3ccc(SCc4ccco4)o3)C(=O)N=C2S1
[1]
  IC50: 37.9 µM

## O=C(Nc1cc(-c2ccccc2)sc1C(=O)O)c1cccs1
[1]
  IC50: 68.1 µM

## O=C(O)c1sc(-c2ccc(C(F)(F)F)cc2)cc1NC(=O)c1c(F)cccc1F
[1]
  IC50: 20.9 µM

## O=C(Nc1cc(-c2ccccc2)sc1C(=O)O)c1ccc2c(c1)OCCO2
[1]
  IC50: 89.1 µM

## COc1cc(NC(=O)c2ccc3ncsc3c2)ccn1
[1]
  IC50: 7.75 µM

## CCCOc1ccc(-c2cc(NC(=O)c3c(F)cc(F)cc3F)c(C(=O)O)s2)cc1
[1]
  IC50: 8.06 µM

## CCOc1ccc(-c2cc(NC(=O)c3cccc(F)c3)c(C(=O)O)s2)cc1
[1]
  IC50: 20.1 µM

## [N-]=[N+]=NCCOc1ccc(-c2cc(NC(=O)c3c(F)cccc3F)c(C(=O)O)s2)cc1
[1]
  IC50: 17.5 µM

## O=C(Nc1cc(-c2ccc(OC(F)(F)F)cc2)sc1C(=O)O)c1ccc(Br)o1
[1]
  IC50: 4.6 µM

## O=C(O)c1sc(-c2ccc(OCCC(F)(F)F)cc2)cc1NC(=O)c1c(F)cccc1F
[1]
  IC50: 0.84 µM

## CC(C)c1ccc(-c2cc(NC(=O)c3cccc(F)c3)c(C(=O)O)s2)cc1
[1]
  IC50: 18.4 µM

## O=C(O)c1sc(-c2ccc(OCCC(F)(F)F)cc2)cc1NC(=O)c1c(F)cc(F)cc1F
[1]
  IC50: 3.11 µM

## CCCCOc1ccc(-c2cc(NC(=O)c3ccc(Br)o3)c(C(=O)O)s2)cc1
[1]
  IC50: 0.85 µM

## O=C(Nc1ccnc(Cl)c1)c1ccc2ncsc2c1
[1]
  IC50: 2.57 µM

## CCOc1ccc(-c2cc(NC(=O)c3ccc(Br)s3)c(C(=O)O)s2)cc1
[1]
  IC50: 13.9 µM

## Cc1ccc(-c2cc(NC(=O)c3c(F)cccc3F)c(C(=O)O)s2)cc1
[1]
  IC50: 21.3 µM

## CCCc1ccc(-c2cc(NC(=O)c3c(F)cccc3F)c(C(=O)O)s2)cc1
[1]
  IC50: 2.63 µM

## CC(C)c1ccc(-c2cc(NC(=O)c3ccc(Br)o3)c(C(=O)O)s2)cc1
[1]
  IC50: 2.81 µM

## CCCc1ccc(-c2cc(NC(=O)c3cc(Br)c(Br)o3)c(C(=O)O)s2)cc1
[1]
  IC50: 6.78 µM

## O=C(Nc1cc(-c2ccc(OCCCC(F)(F)F)cc2)sc1C(=O)O)c1cc(Br)c(Br)o1
[2]
  inhibition of phage lysis: 12.2% (inactive)
[1]
  IC50: 32.2 µM

## O=C(O)c1sc(-c2ccc(OCC(F)(F)F)cc2)cc1NC(=O)c1c(F)cc(F)cc1F
[1]
  IC50: 94.9 µM

## O=C(ONc1ccc(N=NC(=O)c2ccccc2O)cc1)c1ccccc1
[1]
  IC50: 2.01 µM

## COc1ccc2nc(NC(=O)c3cccs3)sc2c1
[2]
  inhibition of phage lysis: 24% (inactive)

## O=C(O)c1sc(-c2ccc(OCCCC(F)(F)F)cc2)cc1NC(=O)c1c(F)cccc1F
[1]
  IC50: 10.3 µM

## O=C(Nc1cc(-c2ccc(OCC(F)(F)F)cc2)sc1C(=O)O)c1ccc(Br)o1
[1]
  IC50: 4.9 µM
